A selection: hits, their analogues and other compounds. The true share with any hit is near 3.7%.
proCasp3 act – activates human procaspase-3. activation, % at 8.5 µM. recombinant procaspase-3 D3A, Ac-DEVD-pNA absorbance 405 nm. P42574. 330,000 compounds, 0.11% hits;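 active means activation above the mean of all tested compounds plus 3 SD, cut at about 21% in these data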;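 further: 0% = DMSO alone and 100% = DMSO wells spiked with extra 5 µM PC-3 D3A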
Target sequence (P42574 whole entry D9A/D28A/D175A): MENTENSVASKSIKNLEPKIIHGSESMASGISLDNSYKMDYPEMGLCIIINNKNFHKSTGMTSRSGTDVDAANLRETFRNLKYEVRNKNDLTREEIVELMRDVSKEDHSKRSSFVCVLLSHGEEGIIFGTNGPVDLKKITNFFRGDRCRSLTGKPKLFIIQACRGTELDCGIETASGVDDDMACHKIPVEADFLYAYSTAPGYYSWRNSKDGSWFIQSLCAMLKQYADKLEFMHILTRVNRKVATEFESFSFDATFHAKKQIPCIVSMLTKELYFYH
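assay system = Procaspase-3 D3A mutant | signal = absorbance at 405 nm, 0 and 120 min | times = 1 h preincubation plus 2 h reaction at 25 °C | repeats = single replicate | read-out = % activation between DMSO and enzyme-spiked controls | medium = Zinc-free HEPES saline buffer with Triton X-100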
proCasp7 act – counter-screen for procaspase-3 activators: activators of human procaspase-7. P55210. recombinant procaspase-7, Ac-DEVD-pNA absorbance 405 nm; D23A/D198A/D206A triple mutant, cannot self-cleave; scale: DMSO 0, 5 µM enzyme 100. activation, % at 8.5 µM. 330,000 compounds, 0.093% hits;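 active means percent activation above the screen-wide mean plus 3 SD, cut at about 25% in these data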
Target sequence (P55210 whole entry D23A/D198A/D206A): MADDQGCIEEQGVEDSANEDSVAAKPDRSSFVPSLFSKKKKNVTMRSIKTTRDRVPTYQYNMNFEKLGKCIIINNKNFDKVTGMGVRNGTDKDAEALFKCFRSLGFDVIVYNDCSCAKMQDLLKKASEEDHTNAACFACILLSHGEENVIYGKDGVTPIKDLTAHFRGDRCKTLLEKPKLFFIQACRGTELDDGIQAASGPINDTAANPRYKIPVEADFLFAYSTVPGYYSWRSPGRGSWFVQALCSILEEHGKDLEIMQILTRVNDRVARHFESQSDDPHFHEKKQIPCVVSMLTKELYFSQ
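Test system: Procaspase-7 triple mutant (PC-7 D3A). Also added: Ac-DEVD-pNA substrate, 400 µM as added. Schedule: 1 h enzyme–compound preincubation and 2 h substrate reaction, both 25 °C. Signal: p-Nitroaniline absorbance at 405 nm, read at 0 and 120 min. Control set: low DMSO alone, high DMSO plus 5 µM PC-7.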
aDG glyco up – alpha-DG glycosylation activation; Pro5-aDG cells, alpha-DG glycosylation AlphaScreen (IIH6); 0% Pro5, 100% B10-LARGE cell signal; activation, % at 10 µM; 360,000 compounds, 0.22% hits; AID 624168;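 active means activation of at least 8% versus controls, or a plate z-score of at least 8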;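 further: Pro5 are CHO cells carrying HIG-tagged alpha-DG that lacks glycosylation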
MPTP inh – permeability transition pore inhibition | 360,000 compounds, 1.4% hits | inhibition, % at 10 µM | AID 602449 | isolated mouse mitochondria, Ca2+ swelling absorbance, 30 min;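 active means inhibition of 50% or more, scaled per plate between neutral and stimulator controls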;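 further: 0% = DMSO wells given calcium and 100% = 1 mM EGTA wells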
NR3A LBD binder – modulates the human NR3A ligand-binding domain; NR3A LBD differential scanning fluorimetry, Tm shift; 0% = protein alone, 100% = glycine-bound protein; Tm shift relative to glycine control, % at 25 µM; 340,000 compounds, 2.5% hits; AID 1259313;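 active means melting temperature shift of at least 10% of the positive control shift, at one fixed dose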
Rh123 counter – Rhodamine 123 counter-screen of mitochondrial pore hits | shares compounds with MPTP inh | isolated mitochondria, membrane potential, Rhodamine 123 fluorescence | inhibition, % at 10 µM | 5,000 compounds, 78% hits | AID 624504; in the data active means inhibition above about 22%;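 further: 0% = DMSO vehicle and 100% = positive control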
MPTP abs DR – MPTP inhibition, dose response swelling confirmation; shares compounds with MPTP inh; isolated mitochondria swelling, absorbance; IC50, µM; 780 compounds, 58% hits; AID 651561; in the data active means IC50 below about 20 µM
MPTP counter DR – counter-screen for mitochondrial permeability transition pore inhibitors, dose response; shares compounds with MPTP inh; isolated mitochondria counterscreen, fluorescence read-out; IC50, µM; 780 compounds, 49% hits; in the data active means IC50 below about 80 µM
* = called active by the depositor.

`Cc1cc(C)cc(N(CC(=O)N2CCn3c2nc2ccccc23)S(=O)(=O)c2c(C)noc2C)c1` gave proCasp3 act 0.7, proCasp7 act 3.7, aDG glyco up 0.4, MPTP inh 4.2 and NR3A LBD binder -7.6.
Screening COCCN1C(=O)COc2ccccc2C1C(=O)NCc1ccccc1 (configuration not stated) returned aDG glyco up 0.0 and MPTP inh -1.0.
`O=C(NNC1=Nc2cccc3cccc1c23)c1ccc(Br)cc1` gave proCasp3 act 1.0, proCasp7 act -4.7, aDG glyco up 0.1, MPTP inh 82.8*, NR3A LBD binder 3.7 and Rh123 counter 67.0*.
O=[N+]([O-])c1ccc(NC2CCCCC2)nc1 was read as aDG glyco up -0.1, MPTP inh -0.9 and NR3A LBD binder -1.6.
For O=S(=O)(NCCN1CCOCC1)c1ccc(Oc2ccccc2Cl)cc1 the results were proCasp3 act 1.7, proCasp7 act 4.2, aDG glyco up 0.1, MPTP inh 75.4*, NR3A LBD binder -0.8 and Rh123 counter 34.8*.
`CC(C)=C[C@H]1C[C@H](C)[C@H]2CC[C@H](C)c3c(O)c(O[C@H]4OC[C@H](O)[C@@H](O)[C@@H]4O)c(C)c1c32` gave aDG glyco up 0.4 and MPTP inh 2.4.
Cc1ccc(Cl)cc1NC(=O)c1ccccc1OCC(=O)Nc1ccc(Cl)cc1 was read as proCasp3 act 4.4, proCasp7 act 6.7, aDG glyco up -0.6, MPTP inh 88.2*, NR3A LBD binder 29.5* and Rh123 counter 92.9*.
`COc1ccc(CNC(=O)Nc2ccc([N+](=O)[O-])cc2)cc1` gave proCasp3 act 7.6, proCasp7 act 3.2, aDG glyco up -0.2, MPTP inh 99.2*, NR3A LBD binder -16.4 and Rh123 counter 81.8*.
`COC(=O)c1cc([N+](=O)[O-])c(C)c(C)n1` gave aDG glyco up 0.2, MPTP inh 54.3*, Rh123 counter -2.1, MPTP abs DR >100 and MPTP counter DR >80.
Screening Cc1ccc(NC(=O)Nn2cnnc2)cc1Cl returned proCasp3 act 1.8, proCasp7 act -3.9, aDG glyco up 0.0, MPTP inh -0.9 and NR3A LBD binder 0.1.
Screening O=C(Nc1cccc([N+](=O)[O-])c1)c1cc2ccccc2cc1O returned proCasp3 act 1.9, proCasp7 act -7.9, aDG glyco up -0.2, MPTP inh 96.1*, NR3A LBD binder 27.3* and Rh123 counter 59.6*.
For O=C(CCS(=O)(=O)c1ccccc1)Nc1ccc(-c2nc3ccccc3s2)cc1 the results were proCasp3 act 2.4, proCasp7 act -3.3, aDG glyco up -0.1, MPTP inh 13.6 and NR3A LBD binder 3.6.
`COc1cccc(C(=O)N2CCC[C@H]2C(=O)N2CCC[C@H]2C(=O)N[C@@H](C)c2ccccc2)c1` gave aDG glyco up 0.0 and MPTP inh -0.7.
O=C(CCNc1ccc(Cc2ccncc2)cc1)c1ccc([N+](=O)[O-])cc1 was read as proCasp3 act -22.2, proCasp7 act -27.5, aDG glyco up 1.1, MPTP inh 75.2*, NR3A LBD binder -5.5 and Rh123 counter 67.9*.
Screening Cc1cc(C)c(OCC(=O)Nc2ccc(NC(=O)c3ccco3)cc2)c([N+](=O)[O-])c1 returned proCasp3 act -2.7, proCasp7 act 0.3, aDG glyco up 0.3, MPTP inh 2.0 and NR3A LBD binder 0.6.
For CCc1ccc(NC(=O)Nc2cccc(OC)c2)cc1 the results were proCasp3 act -1.9, proCasp7 act -6.6, aDG glyco up 1.1, MPTP inh 63.0*, NR3A LBD binder 4.4 and Rh123 counter 77.3*.
CCCNC(=O)c1cc2c(c(-c3cccc(-c4cc5ccccc5o4)c3)n1)[C@H](CCO)N(C(=O)NC(C)C)C2 was read as aDG glyco up -0.2 and MPTP inh -3.5.
Screening CC(NCCC(c1ccccc1)c1ccccc1)c1ccccc1 (configuration not stated) returned proCasp3 act 7.2, proCasp7 act 5.0, aDG glyco up 0.3, MPTP inh 94.3*, NR3A LBD binder 0.6 and Rh123 counter -2.2.
For CC(C)[C@H](NC(=O)OC(C)(C)C)C(=O)N/N=C/c1ccc2nccnc2c1 the results were proCasp3 act -2.0, proCasp7 act 9.0, aDG glyco up 0.1, MPTP inh 5.8 and NR3A LBD binder -3.1.
`O=C(C=Cc1ccccc1O)c1ccccc1O` gave aDG glyco up -0.3, MPTP inh 72.4*, NR3A LBD binder 2.0 and Rh123 counter 89.5*.
COc1ccc(CNC(=O)Cn2nc(C(F)(F)F)c(Br)c2C)cc1 was read as proCasp3 act -2.7, proCasp7 act 3.4, aDG glyco up 0.0, MPTP inh 0.3 and NR3A LBD binder -3.3.
`CCc1ccc(C(C)NC(=O)COC(=O)c2ccc(-n3cnnn3)cc2)cc1` (configuration not stated) gave proCasp3 act 3.0, proCasp7 act -8.2, aDG glyco up -0.2, MPTP inh 0.1 and NR3A LBD binder 0.3.
`COc1ccc(Nc2nc(-c3cccc([N+](=O)[O-])c3)nc3ccccc23)cc1` gave proCasp3 act 1.9, proCasp7 act 1.8, aDG glyco up -0.4, MPTP inh 53.2*, NR3A LBD binder 46.2* and Rh123 counter 25.2*.
CC1(C)Oc2cc3oc(=O)ccc3c3c2C2C1CCC(C)(O3)C2O (configuration not stated) was read as aDG glyco up 4.2 and MPTP inh 0.4.
CCOC(=O)C1(Cc2cccc(OC)c2)CCN(Cc2cccc(O)c2)CC1 was read as proCasp3 act 5.8, proCasp7 act 6.8, aDG glyco up 0.6, MPTP inh -0.1 and NR3A LBD binder -0.7.
COc1ccc(C(O)Cn2c(=N)n(CCCN(C)C)c3ccccc32)cc1 (configuration not stated) was read as proCasp3 act 6.5, proCasp7 act 8.4, aDG glyco up 1.4, MPTP inh 79.9*, NR3A LBD binder 0.4 and Rh123 counter -4.5.
Screening O=[N+]([O-])c1ccc(S(=O)(=O)Nc2ccc(-c3csc(-c4ccccc4)n3)cc2)cc1 returned proCasp3 act 2.3 and proCasp7 act 6.7.
Screening COc1ccc(NC(=O)C2Cc3c(-c4cccc(F)c4)ccnc3O2)cc1OC (configuration not stated) returned aDG glyco up 1.4, MPTP inh 68.3* and Rh123 counter 65.1*.
